We go through five compounds from publication PMC6893910 (ACS chemical biology, 2019).

Entries after “also recorded” stand apart in the source; their conditions may differ.

One may read the IC50 as the midpoint of a concentration-inhibition curve.

For data set [1], the target named is T1, HDAC11 (Homo sapiens, UniProt Q96DB2).
T1 sequence (Q96DB2 1-347): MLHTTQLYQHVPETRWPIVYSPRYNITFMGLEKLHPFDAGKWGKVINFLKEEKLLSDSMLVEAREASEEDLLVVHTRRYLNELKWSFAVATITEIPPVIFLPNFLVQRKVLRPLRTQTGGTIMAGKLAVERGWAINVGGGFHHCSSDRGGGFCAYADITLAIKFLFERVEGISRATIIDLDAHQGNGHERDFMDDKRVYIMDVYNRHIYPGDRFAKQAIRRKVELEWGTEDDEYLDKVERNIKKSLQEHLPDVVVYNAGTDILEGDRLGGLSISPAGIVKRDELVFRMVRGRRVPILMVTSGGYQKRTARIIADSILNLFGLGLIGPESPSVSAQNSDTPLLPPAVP
The data set is described as follows: HPLC-based HDAC11 assay with myristoyl-H3K9 peptide. The data set is classed as biochemical.

In data set [2] the test system is acetylation level of α-tubulin. The data set is described as follows: Acetyl-α-tubulin. The data set is classed as cell-based. To be noted: HEK 293T cells, 6 hrs. The procedure, abridged:
(§1)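 HEK 293T cells were treated with test compound for 6 hrs. Acetyl-α-tubulin (K40) and acetyl-histone H3 were both detected by immunoblot of the treated cells.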

For data set [3], the system named is acetylation level of histone H3. The data set is described as follows: Acetyl-histone H3 immunoblot in HEK 293T cells. To be noted: 6 hrs. The data set is classed as cell-based. The procedure, abridged: as §1
The target in data set [4] is T1, HDAC11. The data set is described as follows: HDAC11 demyristoylation of myristoyl-SHMT2 peptide in vitro. The data set is classed as biochemical. To be noted: read-out: IC50 against HDAC11; myristoyl-SHMT2 peptide substrate.
The next data set deals with HDAC1 (Homo sapiens, UniProt Q13547). The data set is described as follows: In vitro selectivity assay with acyl-H3K9 peptide, HDAC1. The data set is classed as biochemical. As to conditions: at 100 μM.
HDAC1, sequence (Q13547 whole entry, species assumed): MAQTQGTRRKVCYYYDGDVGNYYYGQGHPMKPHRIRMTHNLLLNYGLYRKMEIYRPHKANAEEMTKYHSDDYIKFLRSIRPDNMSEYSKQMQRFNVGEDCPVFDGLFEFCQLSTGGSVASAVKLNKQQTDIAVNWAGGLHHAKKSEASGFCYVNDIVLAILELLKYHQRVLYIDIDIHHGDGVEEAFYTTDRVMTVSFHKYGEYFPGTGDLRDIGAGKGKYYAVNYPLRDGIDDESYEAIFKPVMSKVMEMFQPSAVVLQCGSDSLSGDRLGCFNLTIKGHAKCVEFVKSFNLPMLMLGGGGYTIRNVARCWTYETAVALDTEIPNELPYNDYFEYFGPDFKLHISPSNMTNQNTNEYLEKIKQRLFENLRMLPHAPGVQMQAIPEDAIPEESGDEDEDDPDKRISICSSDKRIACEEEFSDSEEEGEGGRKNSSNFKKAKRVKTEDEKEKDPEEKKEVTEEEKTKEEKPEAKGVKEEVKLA
The target in a further data set is T2, HDAC8 (Homo sapiens, UniProt Q9BY41).
T2 sequence (Q9BY41 1-377): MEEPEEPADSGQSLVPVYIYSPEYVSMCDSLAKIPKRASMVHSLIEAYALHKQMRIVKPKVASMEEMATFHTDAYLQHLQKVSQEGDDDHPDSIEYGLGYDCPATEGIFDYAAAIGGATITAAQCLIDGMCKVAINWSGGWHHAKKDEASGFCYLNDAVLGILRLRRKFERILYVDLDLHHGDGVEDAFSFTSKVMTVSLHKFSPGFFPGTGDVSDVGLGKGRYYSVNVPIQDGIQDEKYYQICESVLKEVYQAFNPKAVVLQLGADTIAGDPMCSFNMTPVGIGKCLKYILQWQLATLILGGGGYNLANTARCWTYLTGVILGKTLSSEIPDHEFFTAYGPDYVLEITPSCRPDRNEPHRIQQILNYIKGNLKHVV
Description: In vitro selectivity assay with acyl-H3K9 peptide, HDAC8. As to conditions: at 100 μM. The data set is classed as biochemical.

For the next data set, the target named is HDAC4 (Homo sapiens, UniProt P56524). Description: In vitro selectivity assay with acyl-H3K9 peptide, HDAC4. The data set is classed as biochemical. As to conditions: at 100 μM.
HDAC4, sequence (P56524 whole entry, species assumed): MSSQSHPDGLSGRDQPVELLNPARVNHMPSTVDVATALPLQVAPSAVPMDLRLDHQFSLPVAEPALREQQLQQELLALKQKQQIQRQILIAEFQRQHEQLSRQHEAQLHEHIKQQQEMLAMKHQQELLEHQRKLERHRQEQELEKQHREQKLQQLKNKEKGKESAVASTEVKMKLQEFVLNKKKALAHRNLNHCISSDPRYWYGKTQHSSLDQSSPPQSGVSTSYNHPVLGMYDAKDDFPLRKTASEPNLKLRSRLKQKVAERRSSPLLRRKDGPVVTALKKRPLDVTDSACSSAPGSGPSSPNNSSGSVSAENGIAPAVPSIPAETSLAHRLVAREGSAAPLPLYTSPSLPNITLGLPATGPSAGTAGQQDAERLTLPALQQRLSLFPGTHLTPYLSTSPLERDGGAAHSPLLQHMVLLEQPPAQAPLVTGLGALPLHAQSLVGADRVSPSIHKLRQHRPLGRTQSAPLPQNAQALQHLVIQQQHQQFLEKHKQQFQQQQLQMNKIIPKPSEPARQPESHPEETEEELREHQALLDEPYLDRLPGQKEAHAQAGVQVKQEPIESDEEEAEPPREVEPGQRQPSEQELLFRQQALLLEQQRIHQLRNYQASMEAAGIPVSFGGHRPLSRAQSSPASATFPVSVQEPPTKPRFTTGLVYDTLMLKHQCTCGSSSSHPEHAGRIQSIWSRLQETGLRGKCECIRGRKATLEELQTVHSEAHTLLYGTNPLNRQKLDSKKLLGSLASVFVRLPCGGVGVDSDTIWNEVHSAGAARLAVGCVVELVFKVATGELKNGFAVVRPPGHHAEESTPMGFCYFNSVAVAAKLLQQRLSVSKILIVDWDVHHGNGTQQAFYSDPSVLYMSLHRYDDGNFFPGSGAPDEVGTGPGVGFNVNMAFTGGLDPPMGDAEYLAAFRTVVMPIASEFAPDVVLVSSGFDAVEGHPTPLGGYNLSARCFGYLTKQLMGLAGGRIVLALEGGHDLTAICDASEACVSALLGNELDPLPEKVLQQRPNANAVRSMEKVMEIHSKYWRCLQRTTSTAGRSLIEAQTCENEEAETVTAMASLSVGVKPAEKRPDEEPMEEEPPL
The target in the next data set is T3, SIRT1 (Homo sapiens, UniProt Q96EB6).
T3 sequence (Q96EB6 1-747): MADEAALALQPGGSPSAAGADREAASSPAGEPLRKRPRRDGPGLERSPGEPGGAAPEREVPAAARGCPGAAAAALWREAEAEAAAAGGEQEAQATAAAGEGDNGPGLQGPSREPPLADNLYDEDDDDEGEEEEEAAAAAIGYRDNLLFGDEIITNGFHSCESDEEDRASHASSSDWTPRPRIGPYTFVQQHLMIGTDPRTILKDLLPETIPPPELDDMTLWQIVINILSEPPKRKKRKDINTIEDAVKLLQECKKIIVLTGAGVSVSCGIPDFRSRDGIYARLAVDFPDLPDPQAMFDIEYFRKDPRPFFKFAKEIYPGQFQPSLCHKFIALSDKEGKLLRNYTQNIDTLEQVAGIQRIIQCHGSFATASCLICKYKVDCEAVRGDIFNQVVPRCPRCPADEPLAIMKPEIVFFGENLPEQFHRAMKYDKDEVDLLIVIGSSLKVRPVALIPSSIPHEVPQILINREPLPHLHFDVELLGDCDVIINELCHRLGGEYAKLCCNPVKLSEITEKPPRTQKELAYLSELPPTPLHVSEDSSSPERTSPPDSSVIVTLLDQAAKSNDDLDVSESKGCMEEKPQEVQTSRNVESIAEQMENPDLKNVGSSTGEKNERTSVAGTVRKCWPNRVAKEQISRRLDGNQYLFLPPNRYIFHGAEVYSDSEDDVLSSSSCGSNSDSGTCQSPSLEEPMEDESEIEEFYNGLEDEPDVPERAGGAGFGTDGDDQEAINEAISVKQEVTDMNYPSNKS
Description: In vitro selectivity assay with acyl-H3K9 peptide, SIRT1. The data set is classed as biochemical. As to conditions: at 100 μM.

The next data set has as its target T4, SIRT2 (Homo sapiens, UniProt Q8IXJ6).
T4 sequence (Q8IXJ6 1-389): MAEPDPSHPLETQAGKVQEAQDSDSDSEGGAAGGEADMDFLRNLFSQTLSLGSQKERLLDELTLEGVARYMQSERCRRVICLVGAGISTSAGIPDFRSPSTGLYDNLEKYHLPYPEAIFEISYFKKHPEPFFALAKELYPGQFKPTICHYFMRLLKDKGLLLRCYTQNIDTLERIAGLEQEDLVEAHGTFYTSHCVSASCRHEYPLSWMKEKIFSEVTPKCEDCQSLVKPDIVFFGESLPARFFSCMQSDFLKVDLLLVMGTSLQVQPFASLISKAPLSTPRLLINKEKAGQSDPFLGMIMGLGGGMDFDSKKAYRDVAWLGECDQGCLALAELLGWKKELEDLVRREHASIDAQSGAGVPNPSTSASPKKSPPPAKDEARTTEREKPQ
The data set is described as follows: In vitro selectivity assay with acyl-H3K9 peptide, SIRT2. The data set is classed as biochemical. As to conditions: at 100 μM.

The target in another data set is T5, SIRT3 (Homo sapiens, UniProt Q9NTG7).
T5 sequence (Q9NTG7 1-399): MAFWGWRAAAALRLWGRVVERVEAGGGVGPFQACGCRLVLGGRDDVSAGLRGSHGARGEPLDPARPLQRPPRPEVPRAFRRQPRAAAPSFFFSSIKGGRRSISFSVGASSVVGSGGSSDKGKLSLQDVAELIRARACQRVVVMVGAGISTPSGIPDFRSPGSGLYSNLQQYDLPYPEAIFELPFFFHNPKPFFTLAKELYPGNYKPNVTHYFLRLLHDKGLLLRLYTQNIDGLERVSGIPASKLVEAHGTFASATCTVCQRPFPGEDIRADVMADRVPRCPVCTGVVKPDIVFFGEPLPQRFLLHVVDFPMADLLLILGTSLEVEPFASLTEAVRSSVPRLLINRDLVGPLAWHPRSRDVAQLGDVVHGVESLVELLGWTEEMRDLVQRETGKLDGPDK
Description: In vitro selectivity assay with acyl-H3K9 peptide, SIRT3. To be noted: at 100 μM. The data set is classed as biochemical.

Another data set concerns the target SIRT6 (Homo sapiens, UniProt Q8N6T7). Description: In vitro selectivity assay with acyl-H3K9 peptide, SIRT6. The data set is classed as biochemical. To be noted: at 100 μM.
Data set [5] can be described thus: LC-MS based detection of compound in cell lysate. The data set is classed as in vitro ADME. To be noted: LC-MS based assay.
Setting [6] is: myristoyl-H3K9 peptide substrate, HPLC assay.

SIRT6, sequence (Q8N6T7 whole entry, species assumed): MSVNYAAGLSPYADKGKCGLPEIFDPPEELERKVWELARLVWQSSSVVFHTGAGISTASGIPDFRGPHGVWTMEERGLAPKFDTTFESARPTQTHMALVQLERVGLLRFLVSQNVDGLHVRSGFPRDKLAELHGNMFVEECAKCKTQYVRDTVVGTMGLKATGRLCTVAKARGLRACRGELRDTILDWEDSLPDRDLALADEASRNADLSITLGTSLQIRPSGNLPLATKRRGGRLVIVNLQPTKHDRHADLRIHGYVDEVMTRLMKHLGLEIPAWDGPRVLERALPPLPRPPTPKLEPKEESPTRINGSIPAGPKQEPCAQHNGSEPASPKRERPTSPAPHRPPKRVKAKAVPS

`CCCCCCCCCCCCCCCC(=O)O` [palmitic acid]: the HDAC11 inhibition result at HDAC11 [1] (at 10 μM) is “no inhibition”.
For the compound `CC1(C)c2cccc(C(=O)NO)c2CN1c1cnc(C(F)(F)F)cn1` [FT895], the “acetylation level of α-tubulin” value in data set [2] (up to 50 μM) is “did not affect”. In addition, the “acetylation level of histone H3” value in [3] (up to 50 μM) is on record as “did not affect”.
`CCCCCCCCCCCCCCCCNNC(=O)c1cccs1` [SIS17]: the IC50 at HDAC11 [1] (read-out: IC50 against HDAC11, myristoyl-H3K9 peptide substrate, HPLC assay) came out at 830 nM; at HDAC11 [4], 270 nM. The HDAC1 inhibition entry at HDAC1 is reported as “did not show significant inhibition”. Besides, on HDAC8, the HDAC8 inhibition entry was “did not show significant inhibition”. Also, the HDAC4 inhibition entry at HDAC4 was “did not show significant inhibition”. The SIRT1 inhibition result at SIRT1 is “did not show significant inhibition”. Further, on SIRT2, the SIRT2 inhibition result is recorded as “did not show significant inhibition”. Besides, the SIRT3 inhibition entry on SIRT3 is “did not show significant inhibition”. Moreover, on SIRT6, the SIRT6 inhibition result is reported as “did not show significant inhibition”. In addition, the “acetylation level of α-tubulin” value in data set [2] (up to 50 μM) is listed as “did not affect”. In addition, the “acetylation level of histone H3” value in data set [3] (up to 50 μM) is given as “did not affect”. The “detection of compound in cell lysate” value in [5] is reported as “could readily detect”.
On to `CCCCNNC(=O)c1ccc(Br)cc1` [UF010], for which, on HDAC11 [1] (setting [6]), the “HDAC11 inhibition (in words)” value is given as “Neither SAHA or UF010 could inhibit HDAC11; also recorded: did not inhibit HDAC11”.
For the compound `O=C(CCCCCCC(=O)Nc1ccccc1)NO` [SAHA, Vorinostat], on HDAC11 [1] (setting [6]), the “HDAC11 inhibition (in words)” value is “Neither SAHA or UF010 could inhibit HDAC11”. The “acetylation level of α-tubulin” value in [2] (at 1 μM) is listed as “significantly increased”. Besides, in data set [3] (at 1 μM), the “acetylation level of histone H3” value is given as “significantly increased”.
